{"source": "ChEMBL document CHEMBL2424551", "about": "“Synthesis, in vitro evaluation and molecular modelling of naphthalimide analogue as anticancer agents” (2013)", "format_in_all_cases": "functional", "key": {"SR": {"system": "SR", "assay": "Growth inhibition of human SR cells at 10 uM after 48 hrs by SRB assay", "conditions": "read-out: GI", "procedure,_shortened": "(§1)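 NCI 60-cell-line screen with a single 10 µM dose. Cells are grown in RPMI 1640 with 5% FBS and 2 mM L-glutamine, plated at 5000–40,000 cells/well according to doubling time, and preincubated 24 h at 37 °C, 5% CO2; time-zero plates are TCA-fixed at that point. Drug exposure is 48 h. Adherent cells are fixed with cold TCA, stained with 0.4% SRB in 1% acetic acid and read at 515 nm. Percent growth is calculated relative to time-zero and untreated controls and reported as GI%.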"}, "SN12C": {"system": "SN12C", "assay": "Growth inhibition of human SN12C cells at 10 uM after 48 hrs by SRB assay", "conditions": "read-out: GI", "procedure,_shortened": "as §1"}, "SK-OV-3": {"system": "SK-OV-3", "assay": "Growth inhibition of human SKOV3 cells at 10 uM after 48 hrs by SRB assay", "conditions": "SK-OV-3, 48 h, read-out: GI", "procedure,_shortened": "as §1"}, "UO-31": {"system": "UO-31", "assay": "Growth inhibition of human UO31 cells at 10 uM after 48 hrs by SRB assay", "conditions": "UO-31, 48 h, read-out: GI", "procedure,_shortened": "as §1"}, "HOP-62": {"system": "HOP-62", "assay": "Growth inhibition of human HOP62 cells at 10 uM after 48 hrs by SRB assay", "conditions": "HOP-62, 48 h, read-out: GI", "procedure,_shortened": "(§2)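 Cells grown in RPMI 1640 with 5% FBS and 2 mM L-glutamine, plated at 5000–40,000 cells/well by doubling time and preincubated 24 h (37 °C, 5% CO2); a time-zero plate is TCA-fixed. Single dose added, then 48 h incubation. Fixed with cold TCA, stained with 0.4% SRB, dye solubilized in 10 mM Tris base, absorbance at 515 nm; percent growth vs time-zero and untreated control.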"}, "[1]": {"assay": "Growth inhibition of human HCC2998 cells at 10 uM after 48 hrs by SRB assay", "conditions": "HCC 2998, 48 h, read-out: GI", "procedure,_shortened": "as §2"}, "UACC-257": {"system": "UACC-257", "assay": "Growth inhibition of human UACC257 cells at 10 uM after 48 hrs by SRB assay", "conditions": "UACC-257, 48 h, read-out: GI", "procedure,_shortened": "as §1"}, "MDA-MB-468": {"system": "MDA-MB-468", "assay": "Growth inhibition of human MDA-MB-468 cells at 10 uM after 48 hrs by SRB assay", "conditions": "MDA-MB-468, 48 h, read-out: GI", "procedure,_shortened": "as §2"}, "SK-MEL-28": {"system": "SK-MEL-28", "assay": "Growth inhibition of human SK-MEL-28 cells at 10 uM after 48 hrs by SRB assay", "conditions": "SK-MEL-28, 48 h, read-out: GI", "procedure,_shortened": "as §2"}, "HCT-15": {"system": "HCT-15", "assay": "Growth inhibition of human HCT15 cells at 10 uM after 48 hrs by SRB assay", "conditions": "HCT-15, 48 h, read-out: GI", "procedure,_shortened": "as §2"}, "OVCAR-4": {"system": "OVCAR-4", "assay": "Growth inhibition of human OVCAR4 cells at 10 uM after 48 hrs by SRB assay", "conditions": "OVCAR-4, 48 h, read-out: GI", "procedure,_shortened": "as §2"}, "SF-539": {"system": "SF-539", "assay": "Growth inhibition of human SF539 cells at 10 uM after 48 hrs by SRB assay", "conditions": "SF-539, 48 h, read-out: GI", "procedure,_shortened": "as §2"}, "MDA-MB-231": {"system": "MDA-MB-231", "assay": "Growth inhibition of human MDA-MB-231 cells at 10 uM after 48 hrs by SRB assay", "conditions": "MDA-MB-231, 48 h, read-out: GI", "procedure,_shortened": "as §2"}, "DU-145": {"system": "DU-145", "assay": "Growth inhibition of human DU145 cells at 10 uM after 48 hrs by SRB assay", "conditions": "DU-145, 48 h, read-out: GI", "procedure,_shortened": "as §2"}, "MOLT-4": {"system": "MOLT-4", "assay": "Growth inhibition of human MOLT4 cells at 10 uM after 48 hrs by SRB assay", "procedure,_shortened": "as §2"}, "CAKI-1": {"system": "CAKI-1", "assay": "Growth inhibition of human Caki1 cells at 10 uM after 48 hrs by SRB assay", "conditions": "CAKI-1, 48 h, read-out: GI", "procedure,_shortened": "as §2"}, "K562": {"system": "K562", "assay": "Growth inhibition of human K562 cells at 10 uM after 48 hrs by SRB assay", "conditions": "K562, 48 h, read-out: GI", "procedure,_shortened": "as §2"}, "[2]": {"assay": "Growth inhibition of human NCI-ADR-RES cells at 10 uM after 48 hrs by SRB assay", "conditions": "read-out: GI", "procedure,_shortened": "as §2"}, "786-0": {"system": "786-0", "assay": "Growth inhibition of human 786-0 cells at 10 uM after 48 hrs by SRB assay", "conditions": "786-0, 48 h, read-out: GI", "procedure,_shortened": "as §2"}, "MCF7": {"system": "MCF7", "assay": "Growth inhibition of human MCF7 cells at 10 uM after 48 hrs by SRB assay", "conditions": "MCF7, 48 h, read-out: GI", "procedure,_shortened": "as §2"}, "OVCAR-3": {"system": "OVCAR-3", "assay": "Growth inhibition of human OVCAR3 cells at 10 uM after 48 hrs by SRB assay", "conditions": "OVCAR-3, 48 h, read-out: GI", "procedure,_shortened": "as §2"}, "SF-295": {"system": "SF-295", "assay": "Growth inhibition of human SF295 cells at 10 uM after 48 hrs by SRB assay", "conditions": "SF-295, 48 h, read-out: GI", "procedure,_shortened": "as §2"}, "M14": {"system": "M14", "assay": "Growth inhibition of human M14 cells at 10 uM after 48 hrs by SRB assay", "conditions": "M14, 48 h, read-out: GI", "procedure,_shortened": "as §2"}, "HL-60(TB)": {"system": "HL-60(TB)", "assay": "Growth inhibition of human HL-60(TB) cells at 10 uM after 48 hrs by SRB assay", "conditions": "HL-60, 48 h, read-out: GI", "procedure,_shortened": "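Single-concentration pass across the 60-line panel in RPMI 1640 with 5% FBS. Cells preincubated 24 h, then exposed 48 h at 37 °C, 5% CO2. Read by SRB staining with absorbance at 515 nm. Percent growth is taken relative to time-zero and untreated controls and reported as percent growth inhibition (GI %).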"}, "NCI-H322M": {"system": "NCI-H322M", "assay": "Growth inhibition of human NCI-H322M cells at 10 uM after 48 hrs by SRB assay", "conditions": "read-out: GI", "procedure,_shortened": "as §2"}, "SK-MEL-2": {"system": "SK-MEL-2", "assay": "Growth inhibition of human SK-MEL-2 cells at 10 uM after 48 hrs by SRB assay", "conditions": "SK-MEL-2, 48 h, read-out: GI", "procedure,_shortened": "as §2"}, "RPMI-8226": {"system": "RPMI-8226", "assay": "Growth inhibition of human RPMI8226 cells at 10 uM after 48 hrs by SRB assay", "conditions": "RPMI-8226, 48 h, read-out: GI", "procedure,_shortened": "as §2"}, "SK-MEL-5": {"system": "SK-MEL-5", "assay": "Growth inhibition of human SK-MEL-5 cells at 10 uM after 48 hrs by SRB assay", "conditions": "SK-MEL-5, 48 h, read-out: GI", "procedure,_shortened": "as §2"}, "A498": {"system": "A498", "assay": "Growth inhibition of human A498 cells at 10 uM after 48 hrs by SRB assay", "conditions": "A498, 48 h, read-out: GI", "procedure,_shortened": "as §2"}, "SW-620": {"system": "SW-620", "assay": "Growth inhibition of human SW620 cells at 10 uM after 48 hrs by SRB assay", "conditions": "SW-620, 48 h, read-out: GI", "procedure,_shortened": "as §1"}, "A549": {"system": "A549", "assay": "Growth inhibition of human A549 cells at 10 uM after 48 hrs by SRB assay", "conditions": "A549, 48 h, read-out: GI", "procedure,_shortened": "as §2"}, "COLO 205": {"system": "COLO 205", "assay": "Growth inhibition of human COLO205 cells at 10 uM after 48 hrs by SRB assay", "conditions": "COLO 205, 48 h, read-out: GI", "procedure,_shortened": "as §2"}, "NCI-H460": {"system": "NCI-H460", "assay": "Growth inhibition of human NCI-H460 cells at 10 uM after 48 hrs by SRB assay", "conditions": "NCI-H460, 48 h, read-out: GI", "procedure,_shortened": "as §2"}, "SNB-19": {"system": "SNB-19", "assay": "Growth inhibition of human SNB19 cells at 10 uM after 48 hrs by SRB assay", "conditions": "SNB-19, 48 h, read-out: GI", "procedure,_shortened": "as §1"}}, "note": "Active and inactive are the calls of the source. The rule behind the calls is not given here.", "data": [{"smiles": "Nc1ccc(Sc2ccc3c4c2cccc4c(=O)n2c4ccccc4nc32)cc1", "values": [{"measurement": "inhibition of growth at 10 µM", "setting": "SR", "result": 83.9, "unit": "%"}, {"measurement": "inhibition of growth at 10 µM", "setting": "SN12C", "result": 80.8, "unit": "%"}, {"measurement": "inhibition of growth at 10 µM", "setting": "SK-OV-3", "result": 46.1, "unit": "%"}, {"measurement": "inhibition of growth at 10 µM", "setting": "UO-31", "result": 90.7, "unit": "%"}, {"measurement": "inhibition of growth at 10 µM", "setting": "HOP-62", "result": 48.8, "unit": "%"}, {"measurement": "inhibition of growth at 10 µM", "setting": "[1]", "result": "< 20", "unit": "%"}, {"measurement": "inhibition of growth at 10 µM", "setting": "UACC-257", "result": 29, "unit": "%"}, {"measurement": "inhibition of growth at 10 µM", "setting": "MDA-MB-468", "result": 56.5, "unit": "%"}, {"measurement": "inhibition of growth at 10 µM", "setting": "SK-MEL-28", "result": 26.3, "unit": "%"}, {"measurement": "inhibition of growth at 10 µM", "setting": "HCT-15", "result": 59.5, "unit": "%"}, {"measurement": "inhibition of growth at 10 µM", "setting": "OVCAR-4", "result": 26, "unit": "%"}, {"measurement": "inhibition of growth at 10 µM", "setting": "SF-539", "result": 51.5, "unit": "%"}, {"measurement": "inhibition of growth at 10 µM", "setting": "MDA-MB-231", "result": 45.6, "unit": "%"}, {"measurement": "inhibition of growth at 10 µM", "setting": "DU-145", "result": 60.7, "unit": "%"}, {"measurement": "growth inhibition (GI)", "setting": "MOLT-4", "result": "Active"}, {"measurement": "inhibition of growth at 10 µM", "setting": "CAKI-1", "result": 94.1, "unit": "%"}, {"measurement": "inhibition of growth at 10 µM", "setting": "K562", "result": 39.7, "unit": "%"}, {"measurement": "inhibition of growth at 10 µM", "setting": "[2]", "result": 43.4, "unit": "%"}, {"measurement": "inhibition of growth at 10 µM", "setting": "786-0", "result": 62.7, "unit": "%"}, {"measurement": "inhibition of growth at 10 µM", "setting": "MCF7", "result": 76.4, "unit": "%"}, {"measurement": "inhibition of growth at 10 µM", "setting": "OVCAR-3", "result": 22.2, "unit": "%"}, {"measurement": "inhibition of growth at 10 µM", "setting": "SF-295", "result": 88, "unit": "%"}, {"measurement": "inhibition of growth at 10 µM", "setting": "M14", "result": 54.6, "unit": "%"}, {"measurement": "inhibition of growth at 10 µM", "setting": "HL-60(TB)", "result": 81.8, "unit": "%"}, {"measurement": "inhibition of growth at 10 µM", "setting": "NCI-H322M", "result": 38.2, "unit": "%"}, {"measurement": "inhibition of growth at 10 µM", "setting": "SK-MEL-2", "result": "< 20", "unit": "%"}, {"measurement": "inhibition of growth at 10 µM", "setting": "RPMI-8226", "result": 50, "unit": "%"}, {"measurement": "inhibition of growth at 10 µM", "setting": "SK-MEL-5", "result": 60.6, "unit": "%"}, {"measurement": "inhibition of growth at 10 µM", "setting": "A498", "result": 41.2, "unit": "%"}, {"measurement": "inhibition of growth at 10 µM", "setting": "SW-620", "result": 53.8, "unit": "%"}, {"measurement": "inhibition of growth at 10 µM", "setting": "A549", "result": 79.4, "unit": "%"}, {"measurement": "inhibition of growth at 10 µM", "setting": "COLO 205", "result": 49.2, "unit": "%"}, {"measurement": "inhibition of growth at 10 µM", "setting": "NCI-H460", "result": 90.5, "unit": "%"}, {"measurement": "inhibition of growth at 10 µM", "setting": "SNB-19", "result": 53.7, "unit": "%"}]}]}
